Results published in PubChem BioAssay AID2527 (Broad Institute, 2010).
Calls of active or inactive are those of the source.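 The calls were made as follows: active = at 30 µM dose, two-repeat average suppression of induced P-selectin signal exceeds 50%; inactive = average suppression 50% or lower.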

System: platelets, A23187-induced P-selectin, flow cytometry
Test: calcium ionophore platelet activation inhibition – cell-based, fluorescence, flow cytometry, platelets, selectivity assay, confirmation (AID 2527)
Details: at 30 µM; hits give high values
In short: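 assay system = stimulated platelets | also added = 10 µM A23187 | dosing = single compound dose of 30 µM | times = 20 min compound, 15 min A23187, 20 min stain | technique = flow cytometry, PE anti-P-selectin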

O=C(Nc1cccc(NC(=O)c2ccccc2Cl)c1)c1ccco1
inhibition: 5.95% (inactive)

CCCC(=O)Nc1cccc(NC(=O)c2ccccc2Br)c1
inhibition: 3.45% (inactive)
